Assay outcomes: PubChem BioAssay, The Scripps Research Institute Molecular Screening Center
GPR7 antagonist – human neuropeptides B/W receptor 1 antagonism | P48145 | GPR7-expressing cells, fluorescence antagonist assay | inhibition, % at 4.4 µM | 1.1% of 290,000 active; in the data active = inhibition above about 16%, passing the limit was not always enough;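 also: cells stimulated with the agonist NPW; 0% = agonist with vehicle and 100% = vehicle without agonist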
OX1R antag-1 – antagonists of human orexin 1 receptor (OX1R); O43613; OX1R-expressing cells, FRET antagonist read-out; inhibition, % at 6.6 µM; 1.8% of 330,000 active; in the data active = inhibition mostly above about 38%, no sharp cut-off; inactive = mostly below about 40%;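 also: 0% = agonist challenge alone and 100% = reference antagonist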
Target sequence (O43613 whole entry, looked up): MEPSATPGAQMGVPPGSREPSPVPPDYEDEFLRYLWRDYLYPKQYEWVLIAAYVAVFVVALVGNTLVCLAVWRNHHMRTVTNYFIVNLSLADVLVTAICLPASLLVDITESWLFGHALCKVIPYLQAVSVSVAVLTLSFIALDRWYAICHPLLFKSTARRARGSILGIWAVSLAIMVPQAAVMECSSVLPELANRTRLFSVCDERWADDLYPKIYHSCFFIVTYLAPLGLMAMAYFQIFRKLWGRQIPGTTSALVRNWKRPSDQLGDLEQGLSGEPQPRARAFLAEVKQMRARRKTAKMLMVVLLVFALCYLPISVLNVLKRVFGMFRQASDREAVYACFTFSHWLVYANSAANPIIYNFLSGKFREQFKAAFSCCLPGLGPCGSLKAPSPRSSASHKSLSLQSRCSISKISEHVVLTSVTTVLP
TAAR1 antagonist – human TAAR1 antagonism | Q96RJ0 | inhibition, % at 3 µM | CHO RD-HGA16 TAAR1, Fluo-8 calcium fluorescence, antagonist | 1.5% of 360,000 active;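 active = inhibition above a per-plate cutoff, the mean inhibition of test compounds on that plate plus 3 SD, cut at about 49% in these data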;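 also: 0% = DMSO plus EC80 beta-PEA response and 100% = DMSO alone without agonist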
Target sequence (Q96RJ0 whole entry, looked up): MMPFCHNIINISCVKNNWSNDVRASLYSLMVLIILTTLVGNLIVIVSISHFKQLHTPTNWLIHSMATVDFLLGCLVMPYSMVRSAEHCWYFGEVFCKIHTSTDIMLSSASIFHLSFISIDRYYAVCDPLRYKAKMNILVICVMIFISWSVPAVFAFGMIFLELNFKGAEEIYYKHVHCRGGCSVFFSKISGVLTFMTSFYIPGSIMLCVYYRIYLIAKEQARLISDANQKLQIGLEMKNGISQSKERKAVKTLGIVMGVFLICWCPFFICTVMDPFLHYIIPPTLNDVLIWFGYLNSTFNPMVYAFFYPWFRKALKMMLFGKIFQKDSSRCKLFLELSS
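Material: CHO RD-HGA16 cells bearing hTAAR1; compound dosing: one-point dosing, 3 µM nominal final; schedule: dye loading 75 min at 37 °C, then 30 min room temperature; measured by: calcium fluorescence with Fluo-8; control set: vehicle and agonist controls; replication: n of 1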
OX1R antag-2 – human HCRTR1 antagonism | inhibition, % at 5 µM | AID 434989 | 0.43% of 330,000 active | CHO/OX1R cells, Fluo-8 calcium fluorescence, orexin A | O43613;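 active = inhibition above its plate's threshold, mean inhibition of all tested compounds on the plate plus 3 SD, cut at about 37% in these data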;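 also: 0% = orexin A challenge wells and 100% = SB-334867-A antagonist wells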
TAAR1 agonist – human TAAR1 agonism; Q96RJ0; CHO RD-HGA16 TAAR1, Fluo-8 calcium fluorescence; vehicle wells 0%, saturating PEA agonist 100%; activation, % at 3 µM; 0.99% of 360,000 active; AID 624467;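 active = activation above the mean activation of all test compounds in the run plus 3 SD, cut at about 38% in these data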
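Test system: RD-HGA16 (CHO) cells co-expressing Gα16 and hTAAR1; dosing: one-point dosing at 3 µM (nominal); timing: 17-24 h seeding, 75 min 37 °C dye, 30 min RT; signal: kinetic Fluo-8 calcium fluorescence; read-out basis: % activation relative to PEA EC100 response; controls: DMSO and PEA EC100; replicates: n 1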
CHO parental Ca – signal in parental CHO cells, OX1R antagonist counter-screen; 0.63% of 330,000 active; inhibition, % at 5.6 µM; parental CHO-K1, ATP-induced calcium, Fluo-8 fluorescence;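 active = inhibition above that plate's mean sample inhibition plus 3 SD, cut at about 26% in these data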;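 also: 0% = ATP-challenged DMSO wells and 100% = DMSO wells without ATP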
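Assay system: parental CHO cells; Read-out basis: percent inhibition of ATP-evoked calcium rise, normalized to controls; Benchmarks: ATP and no-ATP DMSO wells; Compound dosing: single nominal dose of 5.6 µM per compound; Signal: Fluo-8 calcium dye fluorescence; Also added: ATP as calcium-mobilizing challenge; Repeats: singlicate.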
TAAR1 ag conf – confirmation of human TAAR1 agonists. CHO RD-HGA16 TAAR1, Fluo-8 calcium fluorescence; scaled: DMSO 0%, maximal phenethylamine 100%. 82% of 2,400 active. shares compounds with TAAR1 agonist. activation, % at 3 µM. AID 651783;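 active = activation above a cutoff set at the run's mean compound activation plus 3 SD, cut at about 39% in these data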
Ga16 ag counter – nonselective agonist in parental cells, TAAR1 agonist counter-screen. shares compounds with TAAR1 agonist. CHO-Ga16 parental, Fluo-8 calcium fluorescence; normalized to maximal ATP response, DMSO zero. activation, % at 3 µM. 50% of 2,400 active;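 active = activation above the run cutoff, the mean activation over all tested wells plus 3 SD, cut at about 12% in these data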;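 also: 0% = DMSO wells and 100% = maximal ATP response on the peak over basal ratio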
TAAR1 desensitize – human TAAR1 agonist that also desensitizes the receptor | inhibition, % at 3 µM | shares compounds with TAAR1 agonist | CHO RD-HGA16 hTAAR1, Fluo-8 calcium, beta-PEA response inhibition | AID 651951 | 46% of 2,400 active;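 active = inhibition above the run cutoff, the mean inhibition of all test compounds plus 3 SD, cut at about 49% in these data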;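 also: beta-PEA stimulus applied at its EC80; loss of beta-PEA calcium signal after compound pretreatment read as receptor desensitization; 0% = DMSO with beta-PEA at EC80 and 100% = DMSO alone without agonist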
Ga16 nonsel ant – nonselective Ga16 antagonism, counter-screen | shares compounds with TAAR1 agonist | CHO-Ga16 ATP-induced calcium, Fluo-8 fluorescence | inhibition, % at 3 µM | 39% of 2,400 active;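 active = inhibition above the plate's mean compound inhibition plus 3 SD, computed per plate, cut at about 22% in these data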;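 also: 0% = EC80 ATP with DMSO and 100% = DMSO wells without ATP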
Numbers without * were called inactive; nt = no result given. Most compounds without a hit are left out; they make up all but 4.5% or so of the library.

SMILES	GPR7 antagonist	OX1R antag-1	TAAR1 antagonist	OX1R antag-2	TAAR1 agonist	CHO parental Ca	TAAR1 ag conf	Ga16 ag counter	TAAR1 desensitize	Ga16 nonsel ant
O=C(CCCN1C(=O)/C(=C/c2cccs2)SC1=S)Nc1cccc(C(=O)O)c1	-7	33	2	7	11	-10	nt	nt	nt	nt
COc1cccc(C2=CC(c3ccc(C)cc3)n3ncnc3N2)c1 (stereo not drawn)	3	28	nt	-32	nt	-23	nt	nt	nt	nt
Cc1c(Cl)cccc1NC(=O)Nc1ccccc1C(N)=O	0	4	0	-9	3	-5	nt	nt	nt	nt
CCN=C1NC(c2cccc(Cl)c2)C(C(=O)OC)=C(C)N1Cc1ccc(C(F)(F)F)cc1 (stereo not drawn)	nt	nt	41	nt	28	nt	nt	nt	nt	nt
c1ccc(CC2=NCCN2)cc1	-10	9	63*	-3	75*	3	92*	0	76*	6
NC(c1csc(Nc2ccc(C(F)(F)F)cn2)n1)C1CCCCC1 (stereo not drawn)	nt	nt	20	nt	76*	nt	75*	43*	60*	55*
c1ccc2c(c1)CCCC2C1=NCCN1 (stereo not drawn)	-5	0	92*	-3	91*	1	93*	0	97*	11
CCCCCc1c(-c2ccccc2)ncn1CCc1ccccc1OC	nt	nt	7	nt	13	nt	nt	nt	nt	nt
O=C(NCC(c1ccco1)N1CCc2ccccc2C1)c1cccc([N+](=O)[O-])c1 (stereo not drawn)	nt	27	16	3	2	-24	nt	nt	nt	nt
O=C(CCCCCNC(=O)N1CCn2c1nc1ccccc12)NCCc1ccccc1	-9	13	-28	-34	18	-32	nt	nt	nt	nt
Cc1[nH]c2ccccc2c1C(=O)CN1C(=O)NC(C)(c2ccc(Cl)cc2Cl)C1=O (stereo not drawn)	62*	13	55*	34	70*	23	75*	39*	64*	48*
O=C(NCCc1ccccc1)c1ccc2c(=O)[nH]c3c(C(=O)NCC4CCCO4)sc(=S)n3c2c1 (stereo not drawn)	0	52*	52*	-4	65*	-6	90*	6	82*	22*
N=c1n(Cc2ccccc2)c2ccccc2n1Cc1ccccc1	15	19	2	-7	12	-9	nt	nt	nt	nt
Clc1ccc(-c2ccc(C=Nc3ccc(N4CCOCC4)cc3)o2)cc1	-9	32	-2	-9	54*	-10	27	15*	16	18
CC(C)C[C@H]1CN=C(Nc2ccccc2)N1CCC1CCCCC1	31	4	8	-22	44*	-5	55*	22*	27	19
COc1ccc(C(=O)NC(=S)NNC(=O)c2ccccc2C)cc1	nt	-2	92*	13	170*	11	143*	105*	98*	75*
Nc1ncnc2c1ncn2[C@@H]1O[C@H](C(=O)Nc2ccc(C(=O)N3CCCCC3)cc2)[C@@H](O)[C@H]1O	nt	nt	-8	nt	3	nt	nt	nt	nt	nt
CC1=C(C(=O)OCc2ccccc2)C(c2ccc(-c3ccccc3)cc2)NC(=O)N1CCCCCC(=O)O (stereo not drawn)	-1	13	92*	-8	95*	-19	-1	9	14	29*
N=C(N)SCc1ccccc1Cl	3	4	44	-7	72*	2	82*	3	73*	12
Cc1[nH]c2ccc(-c3nnc(SCC(=O)c4ccc(F)cc4)o3)cc2c1C	26	10	4	-15	8	3	nt	nt	nt	nt
CN(CC(=O)Nc1ccc(F)cc1)C(=O)CSc1nc2ncc(Cl)cc2[nH]1	-5	17	-23	-8	3	-17	nt	nt	nt	nt
CCc1nnc(NS(=O)(=O)c2ccc(NC(=S)NC(=O)/C=C/c3ccccc3)cc2)s1	1	15	13	-16	-1	-18	nt	nt	nt	nt
O=C(Nc1ccc(-c2nc3ccccc3s2)c(O)c1)C1=COCCO1	-6	16	-5	-2	1	1	nt	nt	nt	nt
CC1(C)CC(=O)C(C(C2=C(O)CC(C)(C)CC2=O)c2ccc(Br)s2)C(=O)C1 (stereo not drawn)	-5	10	19	-19	51*	-17	22	34*	42	27*
N#Cc1ccc(OCCCN2CCC(C(O)(c3ccccc3)c3ccccc3)CC2)cc1	nt	nt	25	nt	40*	nt	54*	18*	27	17
SMILES	GPR7 antagonist	OX1R antag-1	TAAR1 antagonist	OX1R antag-2	TAAR1 agonist	CHO parental Ca	TAAR1 ag conf	Ga16 ag counter	TAAR1 desensitize	Ga16 nonsel ant
CCOc1cccc(-c2c(C(=O)N/N=C/c3ccoc3)nnn2-c2nonc2N)c1	-7	9	-3	-3	83*	-1	73*	32*	7	9
O=C(N/N=C/c1cc(Br)ccc1O)C(=O)Nc1ccccc1OC(F)(F)C(F)F	-9	31	39	1	5	-9	nt	nt	nt	nt
C=CCN1C(=O)c2ccc(C(=O)N(C)CC(=O)Nc3c(C)cccc3C)cc2C1=O	nt	25	-8	-19	1	-7	nt	nt	nt	nt
C[C@@H]1CN([C@@H](C)CO)C(=O)CCCn2cc(nn2)CO[C@H]1CN(C)C(=O)Nc1ccc(F)cc1	nt	nt	1	nt	8	nt	nt	nt	nt	nt
CCOC(=O)c1ccc(S(=O)(=O)N2CCC(C(=O)OCC)CC2)cc1	10	17	1	-12	2	-2	nt	nt	nt	nt
CCOc1ccc(NC(=O)CN2CCN(C(=O)C3CCCO3)CC2)cc1 (stereo not drawn)	-14	3	-17	-2	2	11	nt	nt	nt	nt
CCOc1cc(/C=C2/C(=O)NN(c3cccc(Cl)c3)C2=O)ccc1O	-12	0	-13	-13	53*	-6	62*	18*	17	11
COc1ccc(C(C)NC(=O)Nc2ccc(C(C)=O)cc2)cc1OC (stereo not drawn)	-9	-4	-20	-21	6	-18	nt	nt	nt	nt
Cc1cc(NC(=O)C2CCCC2)n(-c2nc3ccccc3[nH]2)n1	-5	17	5	-38	56*	-26	-1	-1	7	17
Cc1cc(O)cc(=O)n1-c1cccc([N+](=O)[O-])c1	nt	nt	-7	nt	4	nt	nt	nt	nt	nt
COc1ccc(-c2nc3ccc(Cl)cn3c2NC2CCCCC2)cc1SC1CCCCC1	nt	5	-25	-29	3	-32	nt	nt	nt	nt
